Measurements from different studies.
Compare with care: the assays were run in different laboratories.
Target: Calcium/calmodulin-dependent protein kinase type 1D (CAMK1D, Homo sapiens, UniProt Q8IU85)

Compound | test | setting | remaining binding [%]
COc1cnc(Nc2cccc(S(N)(=O)=O)c2)nc1N1CCN(c2ccccc2)CC1 | binding, competition with immobilised ligand | 1 µM | 100
CNC(=O)c1ccc(Nc2ncc(C(F)(F)F)c(NCc3nccnc3N(C)S(C)(=O)=O)n2)cc1 | cell-free assay, competition with immobilised ligand | 0.1 µM | 100
O=C(NCCCN1CCOCC1)c1ccc(Nc2nccc(-c3cc4ccccc4s3)n2)cc1 | binding, competition with immobilised ligand | 1 µM | 48
O=C(NCC1CCOCC1)c1n[nH]cc1NC(=O)c1c(F)cccc1F | binding, competition with immobilised ligand | 1 µM | 96
COc1ccc2c(c1)O[C@@H](c1ccc(OC)c(OC)c1)C[C@H]2NC(=O)C1(c2ccc3c(c2)OC(F)(F)O3)CC1 | cell-free assay, competition with immobilised ligand | 1 µM | 94
O=C(c1ccc(Nc2ncc(Cl)c(-c3ccc(Cl)s3)n2)cc1)N1CCC(N2CCCC2)CC1 | binding, competition with immobilised ligand | 1 µM | 22
O=S(=O)(NC1CCC(c2cc(F)ccc2F)(S(=O)(=O)c2ccc(Cl)cc2)CC1)C(F)(F)F (stereo not shown) | cell-free assay, competition with immobilised ligand | 1 µM | 79
N[C@H]1CCN(c2nccc(-c3cnn4ncccc34)n2)C1 | binding | 1 µM | 91
O=C(NS(=O)(=O)c1ccc(NCC2CCOCC2)c([N+](=O)[O-])c1)c1ccc(N2CCN(Cc3ccc(C(F)(F)F)cc3-c3ccc(Cl)cc3)CC2)cc1Oc1cnc2[nH]ccc2c1 | cell-free assay, competition with immobilised ligand | 1 µM | 92
C[C@H]1CCN(c2nccc(-c3cnn4ncccc34)n2)C1 | binding | 1 µM | 95
CCc1ccccc1C(=O)Nc1n[nH]c2c(C)c(F)c(C3C(C#N)=C(C)N(C)C(C)=C3C#N)cc12 | cell-free assay, competition with immobilised ligand | 1 µM | 87
CN(c1nccc(-c2cnn3ncccc23)n1)C1CC1 | binding | 1 µM | 100
COc1cnc(Nc2cccc(S(N)(=O)=O)c2)nc1N1CCN(c2ccccc2)C(=O)C1 | binding, competition with immobilised ligand | 1 µM | 99
COc1ncc2cc3ccccc3nc2c1C#N | cell-free assay, competition with immobilised ligand | 5 µM | 98
c1cnn2ncc(-c3ccnc(N4CCC45COC5)n3)c2c1 | binding | 1 µM | 89
Cc1nc(C2CCN(C(=O)c3ccc(OC(F)(F)F)cc3N)CC2)c2ncc(N3CCN(C)CC3)cc2n1 | cell-free assay, competition with immobilised ligand | 1 µM | 100
F[C@@H]1CCN(c2nccc(-c3cnn4ncccc34)n2)C1 | binding | 1 µM | 100
CCN1CCN(Cc2ccc(C(=O)Nc3ccc(C)c(Oc4ccc5c(c4)CC(=O)N5)c3)cc2C(F)(F)F)CC1 | binding, competition with immobilised ligand | 1 µM | 52
Nc1ncc2c(n1)-c1c([nH]c3ccc(C#CC4CC4)cc13)CCCC2 | binding, competition with immobilised ligand | 1 µM | 100
O=C(O)[C@H]1[C@H](Cn2nnc3ccccc3c2=O)CC[C@@H]1C(=O)c1ccc(OCCC2CCOCC2)cc1 | cell-free assay, competition with immobilised ligand | 1 µM | 96
CN(C)c1ncc(F)c(-c2cnn3ncccc23)n1 | binding | 1 µM | 78
Cc1cnc(Nc2ccc(C(=O)N3CCC(N4CCCC4)CC3)cc2)nc1-c1cc2ccccc2s1 | binding, competition with immobilised ligand | 1 µM | 8.3
